Assay results taken from publication PMC9071802 (RSC Advances, 2019).

Assays:
[1] = system: P. aeruginosa MH602 lasB reporter strain (PlasB: gfp(ASV)); test: Quorum sensing inhibition assay, GFP fluorescence of lasB reporter strain; type: cell-based, Pseudomonas aeruginosa; conditions: ± standard deviation, NA: no activity; for inhibition at 62.5 µM / inhibition at 125 µM / inhibition at 250 µM: Pseudomonas aeruginosa; for inhibition at 62.5 µM: read-out: Percentage inhibition of GFP fluorescence, 62.5 μM; for inhibition at 125 µM: read-out: Percentage inhibition of GFP fluorescence, 125 μM; for inhibition at 250 µM: read-out: Percentage inhibition of GFP fluorescence, 250 μM
How it was run: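 The reporter is a chromosomal lasB promoter–gfp(ASV) fusion responsive to 3-oxododecanoyl-HSL. Cultures were grown overnight in LB10, then diluted 1:100 in ABT with 0.25% tryptone and 0.13% yeast extract plus ampicillin 100 µg mL⁻¹ and gentamicin 20 µg mL⁻¹. Test compound in DMSO was tested at 62.5, 125 or 250 µM, with 1% DMSO controls. Cultures were incubated at 37 °C and shaken briefly before each read. Fluorescence (ex 485/em 535 nm) and OD600 were read every 30 min for 20 h, in triplicate per experiment.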

[2] = system: Human Embryonic Kidney cell lines (HEK-293); test: Cytotoxicity MTT assay; type: cell-based; conditions: HEK-293, 25, 50 and 100 μM, 24 h
How it was run: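 HEK cells were grown in high-glucose DMEM with 10% FBS and 1% pen-strep at 37 °C and 5% CO₂. They were seeded at 10⁴ cells/well and left overnight. Test compound from DMSO stock was diluted in medium to 25, 50 and 100 µM and applied for 24 h, with a DMSO blank and a positive control. MTT in phenol-red-free DMEM was added for 3 h. Formazan was dissolved in DMSO and read at 570 and 650 nm. Viability was expressed as % of untreated control.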

[3] = system: LasR, P. aeruginosa PAO-JG21; conditions: read-out: IC50, LasR activity; cited from earlier work
[4] = system: LasR, P. aeruginosa PAO-JP2; conditions: read-out: IC50, LasR activity; cited from earlier work

| Molecule | inhibition at 62.5 µM [1] [%] | inhibition at 125 µM [1] [%] | inhibition at 250 µM [1] [%] | other results |
| --- | --- | --- | --- | --- |
| O=C(Cn1cc(-c2ccc([N+](=O)[O-])cc2)nn1)Nc1nc2ccccc2[nH]1 [6p, N-(1H-Benzo[d]imidazol-2-yl)-2-(4-(4-nitrophenyl)-1H-1,2,3-triazol-1-yl)acetamide] | 63.7 ± 7.51 | 67.1 ± 5.45 | 68.2 ± 3.87 | Cytotoxicity [2]: low cytotoxicity |
| O=C(CCCc1cn(CC(=O)NC2CCCCC2)nn1)Nc1nc2ccccc2[nH]1 [11b, N-(1H-Benzo[d]imidazol-2-yl)-4-(1-(2-(cyclohexylamino)-2-oxoethyl)-1H-1,2,3-triazol-4-yl)butanamide] | – | – | 12.9 ± 20.2 | – |
| O=C(Cn1cc(CCCC(=O)Nc2nc3ccccc3[nH]2)nn1)Nc1ccccn1 [11c, N-(1H-Benzo[d]imidazol-2-yl)-4-(1-(2-oxo-2-(pyridin-2-ylamino)ethyl)-1H-1,2,3-triazol-4-yl)butanamide] | 3.69 ± 11.2 | 15.7 ± 8.81 | 19.4 ± 8.16 | – |
| O=C(CCCc1cn(-c2ccc([N+](=O)[O-])cc2)nn1)Nc1nc2ccccc2[nH]1 [11d, N-(1H-Benzo[d]imidazol-2-yl)-4-(1-(4-nitrophenyl)-1H-1,2,3-triazol-4-yl)butanamide] | 21.2 ± 1.76 | 21.4 ± 2.62 | 39.4 ± 4.6 | – |
| Cc1cc2nc(NC(=O)CCCc3cn(CC(=O)NC4CCCC4)nn3)[nH]c2cc1C [12a, 4-(1-(2-(Cyclopentylamino)-2-oxoethyl)-1H-1,2,3-triazol-4-yl)-N-(5,6-dimethyl-1H-benzo[d]imidazol-2-yl)butanamide] | 28.5 ± 7.69 | 34.1 ± 12.6 | 48.5 ± 5.25 | – |
| Cc1cc2nc(NC(=O)CCCc3cn(CC(=O)NC4CCCCC4)nn3)[nH]c2cc1C [12b, 4-(1-(2-(Cyclohexylamino)-2-oxoethyl)-1H-1,2,3-triazol-4-yl)-N-(5,6-dimethyl-1H-benzo[d]imidazol-2-yl)butanamide] | 5.35 ± 10.2 | 9.74 ± 20.7 | 30.8 ± 26.4 | – |
| Cc1cc2nc(NC(=O)CCCc3cn(CC(=O)Nc4ccccn4)nn3)[nH]c2cc1C [12c, N-(5,6-Dimethyl-1H-benzo[d]imidazol-2-yl)-4-(1-(2-oxo-2-(pyridin-2-ylamino)ethyl)-1H-1,2,3-triazol-4-yl)butanamide] | – | 7.07 ± 11.8 | 48.3 ± 13.4 | – |
| O=C1C=C(Br)/C(=C/Br)O1 [Furanone 30, reference compound] | – | – | – | Percentage inhibition of GFP fluorescence ([1]; 62.5 μM): 77.33 ± 2.00%; Percentage inhibition of GFP fluorescence ([1]; 125 μM): 83.02 ± 3.15%; Percentage inhibition of GFP fluorescence ([1]; 250 μM): 86.86 ± 1.18% |
| Cc1cc2nc(N)[nH]c2cc1C [II, 5,6-dimethyl-2-aminobenzimidazole] | – | – | – | IC50 [3]: 1.4 µM; IC50 [4]: 2.3 µM |
| N-(1H-Benzo[d]imidazol-2-yl)-2-(4-nonyl-1H-1,2,3-triazol-1-yl)acetamide [6e] | – | – | – | Percentage inhibition of GFP fluorescence ([1]; 62.5 μM): 24.87 ± 6.69%; Percentage inhibition of GFP fluorescence ([1]; 125 μM): 37.20 ± 6.71%; Percentage inhibition of GFP fluorescence ([1]; 250 μM): 41.31 ± 7.90% |
